Data published in ChEMBL document CHEMBL1275334, “5-Piperazinyl-3-sulfonylindazoles as potent and selective 5-hydroxytryptamine-6 antagonists” (J Med Chem, 2010).

Assays:
[1] = biological target: T1, 5-hydroxytryptamine receptor 6 (Homo sapiens, UniProt P50406); assay: Displacement of [3H]LSD from human cloned 5HT6 receptor expressed in human HeLa cells; type: cell-based
In short: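 Radioligand displacement of [3H]LSD from cloned human 5-HT6 receptor stably expressed in HeLa cells. All test substances were used as HCl salts. Ki was determined in triplicate.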

[2] = biological target: T1, 5-hydroxytryptamine receptor 6; assay: Antagonist activity at human cloned 5HT6 receptor expressed in human HeLa cells by cyclase assay relative to control; type: functional, cell-based
[3] = biological target: T1, 5-hydroxytryptamine receptor 6; assay: Antagonist activity at human cloned 5HT6 receptor expressed in human HeLa cells by cyclase assay; type: functional, cell-based

T1 sequence (P50406 whole entry): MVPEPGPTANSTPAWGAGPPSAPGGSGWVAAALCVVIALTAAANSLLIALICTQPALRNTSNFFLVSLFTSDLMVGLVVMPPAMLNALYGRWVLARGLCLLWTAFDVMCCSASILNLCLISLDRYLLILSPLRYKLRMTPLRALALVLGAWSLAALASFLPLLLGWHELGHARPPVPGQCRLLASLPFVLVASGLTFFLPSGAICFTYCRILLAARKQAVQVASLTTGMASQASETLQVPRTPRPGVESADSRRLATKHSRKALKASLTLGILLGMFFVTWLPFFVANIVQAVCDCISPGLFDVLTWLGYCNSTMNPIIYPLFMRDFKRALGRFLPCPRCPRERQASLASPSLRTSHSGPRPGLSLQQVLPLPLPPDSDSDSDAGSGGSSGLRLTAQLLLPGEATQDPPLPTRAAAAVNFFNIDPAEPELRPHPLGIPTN

Ki [1] [µM]	Imax [2] [%]	IC50 [3] [µM]	Compound
0.048			O=S(=O)(c1cccc2ccccc12)c1n[nH]c2cccc(N3CCNCC3)c12
	100		CN1CCN(c2ccc3c(c2)c(S(=O)(=O)c2cccc4ccccc24)nn3Cc2ccccc2)CC1
0.001	100	0.062	CN1CCN(c2ccc3[nH]nc(S(=O)(=O)c4cccc(Cl)c4)c3c2)CC1
0.0049	100	0.112	Cc1ccc(S(=O)(=O)c2n[nH]c3ccc(N4CCN(C)CC4)cc23)cc1
0.0052	98	0.467	CN1CCN(c2ccc3[nH]nc(S(=O)(=O)c4ccc(F)cc4)c3c2)CC1
0.0055	100	0.054	CN1CCN(c2ccc3[nH]nc(S(=O)(=O)c4ccccc4F)c3c2)CC1
0.0018	98		CC(C)n1nc(S(=O)(=O)c2cccc3ccccc23)c2cc(N3CCN(C)CC3)ccc21
0.0029	100		CCn1nc(S(=O)(=O)c2ccccc2)c2cc(N3CCNCC3)ccc21
	100	0.101	CN1CCN(c2ccc3[nH]nc(S(=O)(=O)c4ccccc4Cl)c3c2)CC1
0.0017	100		CCn1nc(S(=O)(=O)c2cccc3ccccc23)c2cc(N3CCN(C)CC3)ccc21
0.0018	100		CCCn1nc(S(=O)(=O)c2cccc3ccccc23)c2cc(N3CCN(C)CC3)ccc21
0.0046	100	0.017	CN1CCN(c2cccc3c(S(=O)(=O)c4cccc5ccccc45)n[nH]c23)CC1
0.0011	100	0.057	COc1cccc(S(=O)(=O)c2n[nH]c3ccc(N4CCN(C)CC4)cc23)c1
0.027			Cc1ccc(S(=O)(=O)c2n[nH]c3cc(N4CCNCC4)ccc23)cc1
0.0014	100		CC(C)Cn1nc(S(=O)(=O)c2cccc3ccccc23)c2cc(N3CCN(C)CC3)ccc21
0.0026	100	0.04	CN1CCN(c2ccc3[nH]nc(S(=O)(=O)c4c(Cl)cccc4Cl)c3c2)CC1
0.0032	100		Cn1nc(S(=O)(=O)c2ccccc2)c2cc(N3CCNCC3)ccc21
0.0017	99	0.132	CN1CCN(c2ccc3[nH]nc(S(=O)(=O)c4cccc(F)c4)c3c2)CC1
0.0017	100		CN1CCN(c2ccc3c(c2)c(S(=O)(=O)c2cccc4ccccc24)nn3C)CC1
0.011			O=S(=O)(c1cccc(F)c1)c1n[nH]c2cc(N3CCNCC3)ccc12
	100		CCn1nc(S(=O)(=O)c2cccc3ccccc23)c2cc(N3CCNCC3)ccc21
	100	0.544	COc1ccc(S(=O)(=O)c2n[nH]c3ccc(N4CCN(C)CC4)cc23)cc1
0.0081	100	0.108	CN1CCN(c2ccc3[nH]nc(S(=O)(=O)c4ccc(Cl)cc4)c3c2)CC1
0.022			O=S(=O)(c1cccc2ccccc12)c1n[nH]c2cc(N3CCNCC3)ccc12
0.0009	100	0.038	Cc1cccc(S(=O)(=O)c2n[nH]c3ccc(N4CCN(C)CC4)cc23)c1
0.11			O=S(=O)(c1ccc(Cl)cc1)c1n[nH]c2cc(N3CCNCC3)ccc12
0.124			COc1ccc(S(=O)(=O)c2n[nH]c3cc(N4CCNCC4)ccc23)cc1
0.207			O=S(=O)(c1ccc(C(F)(F)F)cc1)c1n[nH]c2cc(N3CCNCC3)ccc12

Compound	Ki [1] [µM]	Imax [2] [%]	IC50 [3] [µM]
COc1ccc(S(=O)(=O)c2n[nH]c3cccc(N4CCNCC4)c23)cc1	0.088		
O=S(=O)(c1cccc(F)c1)c1n[nH]c2cccc(N3CCNCC3)c12	0.134		
CCCn1nc(S(=O)(=O)c2cccc3ccccc23)c2cc(N3CCNCC3)ccc21			0.0022
O=S(=O)(c1ccc(Cl)cc1)c1n[nH]c2cccc(N3CCNCC3)c12	0.125		
Cc1ccc(S(=O)(=O)c2n[nH]c3cccc(N4CCNCC4)c23)cc1	0.134		
CN1CCN(c2ccc3[nH]nc(S(=O)(=O)c4cccs4)c3c2)CC1	0.0078	96	0.331
